Assay results from ChEMBL document CHEMBL3826892, “Second-Generation Phenylthiazole Antibiotics with Enhanced Pharmacokinetic Properties” (J Med Chem, 2016).
Converted amounts (≈) assume the structure as drawn.

Assays:
Staphylococcus aureus [1] = assay: Antimicrobial activity against methicillin-resistant Staphylococcus aureus RCMB 2658 clinical isolate after 20 hrs by broth microdilution method; type: functional; conditions: RCMB 2658, 20 h
Outline: (§1)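 CLSI broth microdilution in cation-adjusted Mueller Hinton broth. Compounds were serially diluted in triplicate and plates held at 37 °C for 20 h. MIC was taken by eye as the lowest concentration with no visible growth, and the average of the triplicate determinations is reported.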

[2] = Aqueous solubility of the compound in PBS after 2 hrs by turbidity assay; type: physicochemical
Outline: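 Serial dilutions were made […] and diluted 100-fold into PBS. After 2 h, turbidity was read at 540 nm with pre-addition background subtracted. Turbidity was taken as absorbance > blank mean + 3 SD. Solubility limit is the highest concentration with no turbidity.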

[3] = Apparent permeability across apical to basolateral side in human Caco2 cells at pH 6.5 after 2 hrs by LC/MS/MS analysis; type: ADME, cell-based; conditions: Caco-2, pH 6.5
Outline: (§2)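 Caco-2 cells were grown and differentiated for 3 weeks, fed every 2 days. Compound was added to the apical or basolateral side and measured on the opposite side after 2 h by LC/MS/MS. Apical buffer was pH 6.5 transport buffer (glucose, 10 mM HEPES, HBSS) with 100 μM Lucifer yellow; basolateral buffer was pH 7.4. Lucifer yellow fluorescence checked monolayer integrity. Papp = (dQ/dt)/C₀A; efflux ratio = Papp(B→A)/Papp(A→B).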

[4] = Efflux ratio of apparent permeability from basolateral to apical side over apical to basolateral side in human Caco2 cells after 2 hrs by LC/MS/MS analysis; type: ADME, cell-based; conditions: Caco-2; outline: as §2
[5] = Apparent permeability across basolateral to apical side in human Caco2 cells at pH 7.4 after 2 hrs by LC/MS/MS analysis; conditions: Caco-2, pH 7.4
Staphylococcus aureus [6] = assay: Antimicrobial activity against vancomycin-resistant Staphylococcus aureus 10 clinical isolate after 20 hrs by broth microdilution method; type: functional; conditions: isolate 10, 20 h; outline: as §1
Enterococcus faecium [7] = assay: Antimicrobial activity against vancomycin-resistant Enterococcus faecium ATCC 700221 after 20 hrs by broth microdilution method; type: functional; conditions: ATCC 700221, 20 h; outline: as §1
Staphylococcus aureus [8] = assay: Bactericidal activity against methicillin-sensitive Staphylococcus aureus NRS72 clinical isolate after 20 hrs by broth microdilution method; type: functional; conditions: NRS72, 20 h
Staphylococcus aureus [9] = assay: Bactericidal activity against methicillin-resistant Staphylococcus aureus NRS119 clinical isolate after 20 hrs by broth microdilution method; type: functional; conditions: NRS119, 20 h
Staphylococcus aureus [10] = assay: Bactericidal activity against methicillin-resistant Staphylococcus aureus USA400 NRS123 clinical isolate after 20 hrs by broth microdilution method; type: functional; conditions: USA400 NRS123, 20 h
Staphylococcus aureus [11] = assay: Bactericidal activity against methicillin-resistant Staphylococcus aureus USA100 NRS382 clinical isolate after 20 hrs by broth microdilution method; type: functional; conditions: USA100 NRS382, 20 h
Staphylococcus aureus [12] = assay: Bactericidal activity against methicillin-resistant Staphylococcus aureus USA200 NRS383 clinical isolate after 20 hrs by broth microdilution method; type: functional; conditions: USA200 NRS383, 20 h
Staphylococcus aureus [13] = assay: Bactericidal activity against methicillin-resistant Staphylococcus aureus USA300 NRS384 clinical isolate after 20 hrs by broth microdilution method; type: functional; conditions: USA300 NRS384, 20 h
Staphylococcus aureus [14] = assay: Bactericidal activity against vancomycin-resistant Staphylococcus aureus 10 clinical isolate after 20 hrs by broth microdilution method; type: functional; conditions: isolate 10, 20 h
Enterococcus faecium [15] = assay: Bactericidal activity against vancomycin-resistant Enterococcus faecium ATCC 700221 after 20 hrs by broth microdilution method; type: functional; conditions: ATCC 700221, 20 h
Staphylococcus aureus [16] = assay: Bactericidal activity against methicillin-resistant Staphylococcus aureus USA300 assessed as time required to reduce bacterial inoculum to zero colony forming units at 3 times MIC by time kill assay; type: functional
Outline: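 Samples taken at 2, 4, 6, 8, 10, 12 and 24 h were serially diluted in PBS and plated on trypticase soy agar. Viable CFU/mL were counted after at least 16 h at 37 °C.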

Staphylococcus aureus [17] = assay: Antimicrobial activity against methicillin-sensitive Staphylococcus aureus NRS72 clinical isolate after 20 hrs by broth microdilution method; type: functional; conditions: NRS72, 20 h; outline: as §1
Staphylococcus aureus [18] = assay: Antimicrobial activity against methicillin-resistant Staphylococcus aureus NRS119 clinical isolate after 20 hrs by broth microdilution method; type: functional; conditions: NRS119, 20 h; outline: as §1
Staphylococcus aureus [19] = assay: Antimicrobial activity against methicillin-resistant Staphylococcus aureus USA400 NRS123 clinical isolate after 20 hrs by broth microdilution method; type: functional; conditions: USA400 NRS123, 20 h; outline: as §1
Staphylococcus aureus [20] = assay: Antimicrobial activity against methicillin-resistant Staphylococcus aureus USA100 NRS382 clinical isolate after 20 hrs by broth microdilution method; type: functional; conditions: USA100 NRS382, 20 h; outline: as §1
Staphylococcus aureus [21] = assay: Antimicrobial activity against methicillin-resistant Staphylococcus aureus USA200 NRS383 clinical isolate after 20 hrs by broth microdilution method; type: functional; conditions: USA200 NRS383, 20 h; outline: as §1
Staphylococcus aureus [22] = assay: Antimicrobial activity against methicillin-resistant Staphylococcus aureus USA300 NRS384 clinical isolate after 20 hrs by broth microdilution method; type: functional; conditions: USA300 NRS384, 20 h; outline: as §1

Question: For `CCCCc1ccc(-c2nc(C)c(-c3ccnc(NC(N)=S)n3)s2)cc1`, which MIC (Staphylococcus aureus [1]) is on record?
Answer: > 25 µg/mL

Question: Which MIC (Staphylococcus aureus [1]) does the source give for `Cc1nc(-c2ccc(C3=CCC(C)C3)cc2)sc1-c1ccnc(N)n1` (stereo not drawn) here?
Answer: 3.8 µg/mL (≈ 10.9 µM)

Question: With `Cc1nc(-c2ccc(C=C3CCCC3)cc2)sc1-c1ccnc(N)n1` as the compound, how does the MIC (Staphylococcus aureus [1]) read?
Answer: 1.17 µg/mL (≈ 3.36 µM)

Question: Which MIC (Staphylococcus aureus [1]) does the source give for `CCCCc1ccc(-c2nc(C)c(-c3ccnc(NC(=N)N(C)C)n3)s2)cc1` here?
Answer: 0.78 µg/mL (≈ 1.98 µM)

Question: What about the solubility kinetic at 2 h [2] of the same compound?
Answer: 53 µM (≈ 20.9 µg/mL)

Question: With `CCCCc1ccc(-c2nc(C)c(C(=O)/C=C/N(C)C)s2)cc1` as the compound, how does the MIC (Staphylococcus aureus [1]) read?
Answer: > 25 µg/mL

Question: With `CCCCc1ccc(-c2nc(C)c(-c3ccnc(-n4cccn4)n3)s2)cc1` as the compound, how does the MIC (Staphylococcus aureus [1]) read?
Answer: > 25 µg/mL

Question: Which MIC (Staphylococcus aureus [1]) does the source give for `CCCCc1ccc(-c2nc(C)c(-c3ccnc(N)n3)s2)cc1` here?
Answer: 3.12 µg/mL (≈ 9.62 µM)

Question: What about the solubility kinetic at 2 h [2] of the same compound?
Answer: 42 µM (≈ 13.6 µg/mL)

Question: What about the Papp A→B at 2 h [3] of the same compound?
Answer: 14.9 ×10⁻⁶ cm/s

Question: What about the efflux ratio at 2 h [4] of the same compound?
Answer: 1.1

Question: What about the Papp B→A at 2 h [5] of the same compound?
Answer: 17 ×10⁻⁶ cm/s

Question: With `Cc1nc(-c2ccc(-c3ccco3)cc2)sc1-c1ccnc(N)n1` as the compound, how does the MIC (Staphylococcus aureus [1]) read?
Answer: 8.7 µg/mL (≈ 26 µM)

Question: What about the solubility kinetic at 2 h [2] of the same compound?
Answer: 14 µM (≈ 4.68 µg/mL)

Question: With `Cc1nc(-c2ccc(/C3=C/CCCCCC3)cc2)sc1-c1ccnc(N)n1` as the compound, how does the MIC (Staphylococcus aureus [1]) read?
Answer: 5.6 µg/mL (≈ 14.9 µM)

Question: Which results are given for `Cc1nc(-c2ccc(C3=CCCC3)cc2)sc1-c1ccnc(N)n1`?
Answer: MIC (Staphylococcus aureus [1]): 3.12 µg/mL (≈ 9.33 µM); solubility kinetic at 2 h [2]: 35 µM (≈ 11.7 µg/mL)

Question: For `Cc1nc(-c2ccc(/C=C/C3CCCC3)cc2)sc1-c1ccnc(N)n1`, which MIC (Staphylococcus aureus [1]) is on record?
Answer: 3.12 µg/mL (≈ 8.61 µM)

Question: With `Cc1nc(-c2ccc(-c3ccoc3)cc2)sc1-c1ccnc(N)n1` as the compound, how does the MIC (Staphylococcus aureus [1]) read?
Answer: 7.8 µg/mL (≈ 23.3 µM)

Question: What about the solubility kinetic at 2 h [2] of the same compound?
Answer: 13 µM (≈ 4.35 µg/mL)

Question: For `Cc1nc(-c2ccc(I)cc2)sc1-c1ccnc(N)n1`, which MIC (Staphylococcus aureus [1]) is on record?
Answer: > 25 µg/mL

Question: With `CN[C@@H](CC(C)C)C(=O)N[C@H]1C(=O)N[C@@H](CC(N)=O)C(=O)N[C@H]2C(=O)N[C@H]3C(=O)N[C@H](C(=O)N[C@@H](C(=O)O)c4cc(O)cc(O)c4-c4cc3ccc4O)[C@H](O)c3ccc(c(Cl)c3)Oc3cc2cc(c3O[C@H]2O[C@@H](CO)[C@H](O)[C@@H](O)[C@@H]2O[C@@H]2C[C@@](C)(N)[C@@H](O)[C@@H](C)O2)Oc2ccc(cc2Cl)[C@H]1O` as the compound, how does the MIC (Staphylococcus aureus [6]) read?
Answer: > 64 µg/mL

Question: What about the MIC (Enterococcus faecium [7]) of the same compound?
Answer: > 64 µg/mL

Question: And the MBC (Staphylococcus aureus [8])?
Answer: 2 µg/mL (≈ 1.38 µM)

Question: What about the MBC (Staphylococcus aureus [9]) of the same compound?
Answer: 1 µg/mL (≈ 0.69 µM)

Question: What about the MBC (Staphylococcus aureus [10]) of the same compound?
Answer: 1 µg/mL (≈ 0.69 µM)

Question: What about the MBC (Staphylococcus aureus [11]) of the same compound?
Answer: 1 µg/mL (≈ 0.69 µM)

Question: And the MBC (Staphylococcus aureus [12])?
Answer: 1 µg/mL (≈ 0.69 µM)

Question: What about the MBC (Staphylococcus aureus [13]) of the same compound?
Answer: 1 µg/mL (≈ 0.69 µM)

Question: And the MBC (Staphylococcus aureus [14])?
Answer: > 64 µg/mL

Question: What about the MBC (Enterococcus faecium [15]) of the same compound?
Answer: > 64 µg/mL

Question: And the Time (Staphylococcus aureus [16])?
Answer: 24 h

Question: Which MIC (Staphylococcus aureus [17]) does the source give for `CC(=O)NC[C@H]1CN(c2ccc(N3CCOCC3)c(F)c2)C(=O)O1` [LINEZOLID] here?
Answer: 1 µg/mL (≈ 2.96 µM)

Question: And the MIC (Staphylococcus aureus [18])?
Answer: 32 µg/mL (≈ 94.9 µM)

Question: What about the MIC (Staphylococcus aureus [19]) of the same compound?
Answer: 1 µg/mL (≈ 2.96 µM)

Question: And the MIC (Staphylococcus aureus [20])?
Answer: 1 µg/mL (≈ 2.96 µM)

Question: What about the MIC (Staphylococcus aureus [21]) of the same compound?
Answer: 1 µg/mL (≈ 2.96 µM)

Question: What about the MIC (Staphylococcus aureus [22]) of the same compound?
Answer: 1 µg/mL (≈ 2.96 µM)

Question: What about the MIC (Staphylococcus aureus [6]) of the same compound?
Answer: 1 µg/mL (≈ 2.96 µM)

Question: What about the MIC (Enterococcus faecium [7]) of the same compound?
Answer: 1 µg/mL (≈ 2.96 µM)

Question: And the MBC (Staphylococcus aureus [8])?
Answer: 2 µg/mL (≈ 5.93 µM)

Question: And the MBC (Staphylococcus aureus [9])?
Answer: > 64 µg/mL

Question: What about the MBC (Staphylococcus aureus [10]) of the same compound?
Answer: 16 µg/mL (≈ 47.4 µM)

Question: What about the MBC (Staphylococcus aureus [11]) of the same compound?
Answer: 8 µg/mL (≈ 23.7 µM)

Question: And the MBC (Staphylococcus aureus [12])?
Answer: 32 µg/mL (≈ 94.9 µM)

Question: What about the MBC (Staphylococcus aureus [13]) of the same compound?
Answer: 4 µg/mL (≈ 11.9 µM)

Question: And the MBC (Staphylococcus aureus [14])?
Answer: 2 µg/mL (≈ 5.93 µM)

Question: What about the MBC (Enterococcus faecium [15]) of the same compound?
Answer: 32 µg/mL (≈ 94.9 µM)
